For 39 compounds, cytotoxicity results are on record in ChEMBL document CHEMBL4513216, “Probing the Open Global Health Chemical Diversity Library for Multistage-Active Starting Points for Next-Generation Antimalarials” (ACS Infect Dis, 2020).

This data set in a line: Toxicity liver stage against HepG2, at 10uM. It counts as cell-based. Further details: test concentration 10 uM, cell line HepG2-A16-CD81EGFP. Conditions: human, HepG2-A16-CD81EGFP cells; read-out: INHIBITION
Summed up:
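Uninfected HepG2-A16-CD81EGFP cells, 3 × 10^3 per well, 1536-well, plated on prespotted compound at 10 μM final, parasite-free screening media added to match infected plates; puromycin 10 μM positive, DMSO 0.5% negative; run in parallel with 48 h PbLuc assay at 37 °C, 5% CO2; viability by CellTiter-Glo luminescence, normalized to controls.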
`O=C([C@H]1C[C@H]2OCC[C@H]2N(Cc2ccoc2)C1)N1CCCO1`: the cytotoxicity at 10 µM is -69.8%.

Turning to `O=C(Nc1ccccc1)C1CN(CC2CCOCC2)CC12CCOCC2` (centres undefined), the cytotoxicity at 10 µM amounted to 1.65%.

For the compound `Cc1nnc2n1CCN(CC(=O)NC(C)c1cccc3ccccc13)C2` (centres undefined), the cytotoxicity at 10 µM is 7.15%.

`CC(=O)N1CCCC1(C(=O)N1CCCC1)c1cnccn1` (centres undefined): the cytotoxicity at 10 µM came to 0.142%.

Turning to `Cc1cnn(CCNC(C)c2nnc(-c3cccc(Cl)c3)o2)c1` (centres undefined), the cytotoxicity at 10 µM is -1.41%.

As for `COc1ccnc(N2Cc3cnc(C(C)(C)C)nc3C2)n1`, the cytotoxicity at 10 µM is -9.85%.

For `CC(C)CCC(=O)N1CCN(c2ncnc3nc(N)ccc23)CC1`, the cytotoxicity at 10 µM was found to be 8.32%.

Regarding `CCN1CCCc2cc(-c3cncn3C(C)CN3CCOCC3)ccc21` (centres undefined), the cytotoxicity at 10 µM was 12.6%.

With `Cn1ccnc1CN1CC[C@@H](NS(C)(=O)=O)[C@@H]1Cc1ccccc1`, the cytotoxicity at 10 µM is -77.2%.

As for `COCc1nc2cc(NCc3scnc3C)ccc2o1`, the cytotoxicity at 10 µM was 18.6%.

`CCCOC(=O)N1CCn2nc(-c3nc4ccccc4n3C)cc2C1`: the cytotoxicity at 10 µM worked out at 10.6%.

Turning to `Cn1cc(CN2C[C@@H]3COC[C@]3(C(=O)N3CCCO3)C2)cn1`, the cytotoxicity at 10 µM was 12.1%.

In the case of `Cc1noc(CCCC(=O)NC(C)c2cccnc2)n1` (centres undefined), the cytotoxicity at 10 µM was -12.5%.

In the case of `O=C(CCc1nc2cccnc2[nH]1)Nc1ccc2c(c1)OCC(=O)N2`, the cytotoxicity at 10 µM was 6.78%.

As to `Cn1c(-c2ccccc2)nn(CCNS(=O)(=O)c2ccccc2Cl)c1=O`, the cytotoxicity at 10 µM was -2.85%.

For `CC1CCCN(C(=O)c2csc(S(N)(=O)=O)c2)CC1` (centres undefined), the cytotoxicity at 10 µM is 1.52%.

On to `O=C(O)[C@H]1C[C@H](C(=O)NCc2ccncc2)CN(CCC(F)(F)F)C1`, for which the cytotoxicity at 10 µM was -142%.

For the compound `Cc1cc(C(F)F)nn1C(C)C(=O)NCc1nccn1C` (centres undefined), the cytotoxicity at 10 µM amounted to 4.86%.

Turning to `Cc1nnsc1C(=O)N(C)Cc1nc(-c2ccccn2)no1`, the cytotoxicity at 10 µM was 1.89%.

`Cc1cc(=O)n(C)cc1NC(=O)Cc1ccc(C(F)(F)F)cc1`: the cytotoxicity at 10 µM is -14%.

`Cc1cc(NC(=O)N2CCCC(O)C2)nn1-c1ccccc1Cl` (centres undefined): the cytotoxicity at 10 µM came out at 4.99%.

For `CCCc1cc(NCc2cc(C)on2)n2nccc2n1`, the cytotoxicity at 10 µM was -6.85%.

For `CCn1cc2c(n1)C(COC)CN(C(=O)c1ccccn1)C2` (centres undefined), the cytotoxicity at 10 µM came out at 2.61%.

On to `COc1ccc(CCC(=O)Nc2cccnc2N2CCCC2)cc1Br`, for which the cytotoxicity at 10 µM was 1.06%.

In the case of `CCc1nnsc1C(=O)N1CCCN(Cc2cnn(CC)c2)CC1`, the cytotoxicity at 10 µM is -1.76%.

Take `Cc1ccccc1CN1CC[C@@]2(O)CCN(C(=O)C3CCC3)C[C@H]2C1`: the cytotoxicity at 10 µM was 27.9%.

For the compound `OC(CN(Cc1ccccc1)Cc1cccnc1)c1ccco1` (centres undefined), the cytotoxicity at 10 µM was -0.408%.

For `CCn1c(C2CCCNC2)nn(CCn2cncn2)c1=O` (centres undefined), the cytotoxicity at 10 µM is -18.1%.

Take `O=C(CCC1CCCC1)NCc1nnc2ccccn12`: the cytotoxicity at 10 µM was determined as 2.52%.

In the case of `CN(C)c1ncc(CN2CCCC(Nc3ccc4c(c3)OCCO4)C2)s1` (centres undefined), the cytotoxicity at 10 µM worked out at 8.12%.

Consider `COc1ccc(C(=O)CNC(=O)c2nc(Cl)sc2C(C)C)cc1`, for which the cytotoxicity at 10 µM was -3.15%.

Regarding `CC(=O)N1CCC(CN2CCN(Cc3nccn3C)C(C)C2)CC1` (centres undefined), the cytotoxicity at 10 µM was -15.4%.

For the compound `O=C(Nc1ccnc(OC2CCOC2)c1)c1ccccc1Cl` (centres undefined), the cytotoxicity at 10 µM is 8.5%.

`N#Cc1cccc(CN2CCn3cc(Cn4cccn4)nc3C2)c1`: the cytotoxicity at 10 µM is -0.501%.

On to `CC(Cn1cncn1)NCCN1CCc2ccccc2C1` (centres undefined), for which the cytotoxicity at 10 µM is -1.27%.

As for `CCn1c(Cn2cncn2)nnc1C1CCN(C(=O)CCSC)CC1`, the cytotoxicity at 10 µM is -13.6%.

On to `O=S(=O)(c1ccccc1)N1CCC[C@]2(C[C@@H](OCC3CC3)CO2)C1`, for which the cytotoxicity at 10 µM is -69.2%.

With `O=C1N(Cc2ccccn2)C[C@H]2CN(S(=O)(=O)c3ccccc3)CCN12`, the cytotoxicity at 10 µM was determined as 4.97%.

`O=C(O)CSc1nnc(-c2cn[nH]c2)n1-c1ccccc1C(F)(F)F`: the cytotoxicity at 10 µM stood at 1.2%.
